Active and inactive are the calls of the source. The calls are words filed in the database; no cut-off is given here.

In assay [1] the target is T1, Monoglyceride lipase (Mus musculus) (UniProt O35678).
T1 sequence (whole entry): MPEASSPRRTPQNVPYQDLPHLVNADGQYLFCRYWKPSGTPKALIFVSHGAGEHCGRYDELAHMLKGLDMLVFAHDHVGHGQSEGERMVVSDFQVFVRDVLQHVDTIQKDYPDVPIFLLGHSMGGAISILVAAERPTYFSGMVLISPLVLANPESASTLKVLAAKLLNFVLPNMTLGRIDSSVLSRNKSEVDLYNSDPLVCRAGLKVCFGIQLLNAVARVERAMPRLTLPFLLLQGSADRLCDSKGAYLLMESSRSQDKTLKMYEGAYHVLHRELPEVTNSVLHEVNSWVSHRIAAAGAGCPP
Kind of assay: Inhibition of MAGL in C57B1/6J mouse brain membrane after 30 mins by competitive activity-based protein profiling method. The format is cell membranes. The method, boiled down:
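Mouse brain membrane proteome (1 mg ml^-1 in PBS) preincubated 30 min at 37°C with inhibitor (1 nM-10 μM). FP-rhodamine then added (2 μM final) for 30 min at room temperature. Reaction quenched in SDS loading buffer, boiled 5 min at 90°C, resolved by SDS-PAGE and read by in-gel fluorescence.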

In the next assay the target is T2, Monoglyceride lipase (Rattus norvegicus, UniProt Q8R431).
T2 sequence (Q8R431 whole entry): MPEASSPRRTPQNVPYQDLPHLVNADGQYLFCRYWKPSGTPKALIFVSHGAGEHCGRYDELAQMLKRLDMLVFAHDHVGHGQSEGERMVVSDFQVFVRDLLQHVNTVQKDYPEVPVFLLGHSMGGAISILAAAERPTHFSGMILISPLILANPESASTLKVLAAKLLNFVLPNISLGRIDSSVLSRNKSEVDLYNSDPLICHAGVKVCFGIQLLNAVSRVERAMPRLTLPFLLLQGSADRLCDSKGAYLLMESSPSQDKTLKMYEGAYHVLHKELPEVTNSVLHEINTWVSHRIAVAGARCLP
The experiment in a line: Inhibition of MAGL in Wistar rat brain.

Assay [2] addresses T3, Monoacylglycerol lipase ABHD6 (Mus musculus) (UniProt Q8R2Y0).
T3 sequence (whole entry): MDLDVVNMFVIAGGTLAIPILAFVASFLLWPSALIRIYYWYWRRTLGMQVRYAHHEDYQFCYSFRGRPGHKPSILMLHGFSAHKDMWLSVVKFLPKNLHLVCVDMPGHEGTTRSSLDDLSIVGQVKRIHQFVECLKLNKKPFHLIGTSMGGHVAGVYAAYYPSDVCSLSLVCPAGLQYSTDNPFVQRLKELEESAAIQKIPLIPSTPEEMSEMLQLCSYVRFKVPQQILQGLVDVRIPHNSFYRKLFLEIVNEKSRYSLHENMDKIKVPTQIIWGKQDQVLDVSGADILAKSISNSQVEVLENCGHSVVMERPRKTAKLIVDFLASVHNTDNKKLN
Kind of assay: Inhibition of ABHD6 in C57B1/6J mouse brain membrane after 30 mins by competitive activity-based protein profiling method. It is filed as cell membranes. The method, boiled down:
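Mouse brain membrane proteome at 1 mg ml^-1 in PBS was preincubated with inhibitor (1 nM-10 μM) for 30 min at 37°C. FP-rhodamine was then added at 2 μM final for 30 min at room temperature, followed by SDS-PAGE and in-gel fluorescence scanning.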

`COc1ccc(C(O)(c2ccc(OC)cc2)C2CCN(C(=O)Oc3ccc([N+](=O)[O-])cc3)CC2)cc1`: the inhibition result in assay [1] was “Active”.

The compound `O=C(Nc1cccc(-c2ccccc2)c1)OC1CCCCC1` returned an IC50 on Monoglyceride lipase of 200 µM.

As for `CN(Cc1cccc(-c2ccncc2)c1)C(=O)Oc1ccc([N+](=O)[O-])cc1`, the inhibition entry in assay [1] and in assay [2] was “Active” in each case.

With `COc1ccc(C(c2ccc(OC)cc2)N2CCN(C(=O)Oc3ccc([N+](=O)[O-])cc3)CC2)cc1`, the inhibition result in assay [1] and in assay [2] was “Active” each time.

With `O=C(Oc1ccc([N+](=O)[O-])cc1)N1CCN(C(c2ccc(F)cc2)c2ccc(F)cc2)CC1`, the inhibition result in assay [1] and in assay [2] was “Active” in each case.

The IC50 is the concentration at which inhibition is half-maximal. The low end stands for higher potency, the high end for lower potency.

Source of the values: ChEMBL document CHEMBL1221219, “Selective blockade of 2-arachidonoylglycerol hydrolysis produces cannabinoid behavioral effects” (Nat Chem Biol, 2009).
